# Reference: PubChem BioAssay
# Activity calls are given as the source filed them.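 The calls were made as follows, unless noted: active = viability at or under a set limit in both replicates, limit being median viability minus 3 SD (cut at about 48% in these data, passing the limit was not always enough); inconclusive = at or under the limit in just one replicate; inactive = at or above the limit in both replicates.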
# Key:
# [1] = reducers of endogenous Her2 protein level, primary screen, SKBR3 breast tumor cells, AlphaScreen, ATP viability (AID 461;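 active = Her2 level under about 52% in both replicate screens, with viability over 70% of control, limit read from the data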;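 as to Her2 level: lower value means less Her2 protein in the cells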;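 as to viability: percent of carrier control wells set as 100% viability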); details: 18-24 h, measured here: SKBR3 viability, ATP luminescence, at 10 µM
# [2] = target: Receptor tyrosine-protein kinase erbB-2 (Homo sapiens) (UniProt P04626); assay: as above; details: 18-24 h, at 10 µM, stronger effect = lower value
# Sequence of Receptor tyrosine-protein kinase erbB-2 (Homo sapiens) (P04626 whole entry, looked up): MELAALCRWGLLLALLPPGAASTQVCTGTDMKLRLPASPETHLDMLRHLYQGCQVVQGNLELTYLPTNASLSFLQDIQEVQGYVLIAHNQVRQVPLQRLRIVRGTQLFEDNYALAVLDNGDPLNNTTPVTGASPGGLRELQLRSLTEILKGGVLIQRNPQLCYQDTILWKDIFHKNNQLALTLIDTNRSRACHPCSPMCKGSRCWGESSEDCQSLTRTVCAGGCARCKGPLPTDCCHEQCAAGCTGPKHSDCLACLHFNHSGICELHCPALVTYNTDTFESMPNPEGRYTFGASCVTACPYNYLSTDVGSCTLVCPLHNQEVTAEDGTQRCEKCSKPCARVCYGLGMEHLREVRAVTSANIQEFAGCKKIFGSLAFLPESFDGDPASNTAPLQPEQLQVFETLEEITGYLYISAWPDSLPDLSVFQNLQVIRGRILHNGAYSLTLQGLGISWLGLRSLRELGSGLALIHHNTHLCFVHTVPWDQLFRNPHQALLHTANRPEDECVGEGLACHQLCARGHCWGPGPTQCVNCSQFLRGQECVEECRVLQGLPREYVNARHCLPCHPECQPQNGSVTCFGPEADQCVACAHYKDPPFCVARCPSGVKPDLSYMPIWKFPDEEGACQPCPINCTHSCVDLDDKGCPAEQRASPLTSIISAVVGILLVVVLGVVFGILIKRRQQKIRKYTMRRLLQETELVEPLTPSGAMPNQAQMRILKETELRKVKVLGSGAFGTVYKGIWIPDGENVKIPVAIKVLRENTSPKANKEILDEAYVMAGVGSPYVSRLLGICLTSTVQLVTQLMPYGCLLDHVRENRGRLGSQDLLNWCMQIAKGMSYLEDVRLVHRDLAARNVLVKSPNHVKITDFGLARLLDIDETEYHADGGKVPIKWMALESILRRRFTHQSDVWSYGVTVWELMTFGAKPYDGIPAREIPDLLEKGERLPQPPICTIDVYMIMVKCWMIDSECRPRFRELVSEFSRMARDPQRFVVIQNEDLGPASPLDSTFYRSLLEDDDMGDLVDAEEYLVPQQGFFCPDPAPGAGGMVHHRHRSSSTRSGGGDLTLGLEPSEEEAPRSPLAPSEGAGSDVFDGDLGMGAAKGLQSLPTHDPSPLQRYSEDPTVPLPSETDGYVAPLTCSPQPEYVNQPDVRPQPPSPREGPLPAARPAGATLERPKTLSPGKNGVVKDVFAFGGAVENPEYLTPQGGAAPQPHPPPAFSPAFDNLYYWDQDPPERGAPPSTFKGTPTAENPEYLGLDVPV
# [3] = SK-BR-3 cell growth inhibitors, pilot screen, 24 h, human (AID 572;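 active = viability at or below 10% of carrier control in both of two separate runs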;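 also: compound exposure lasted between 18 and 24 h rather than exactly 24 h; 100% = carrier-treated control wells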); details: SK-BR-3 viability, CellTiter-Glo luminescence, at 10 µM, stronger effect = lower value
# [4] = HUVEC growth inhibition – cell-based, human, primary screen (AID 575;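 active = viability at or below 30% in both replicate assays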;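 also: 100% = median of untreated cell wells with 0.1% DMSO on each plate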); details: HUVEC proliferation, CellTiter-Glo luminescence, 72 h; at 10 µM; stronger effect = lower value
# Method in brief: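 Test system: HUVEC primary cells. Quantity: 1250 endothelial cells in each well. Dosing: single-point 10 µM, DMSO 0.1% final. Incubation: 72 h treatment at 37 °C. Measured by: CTG luminescence. Control set: DMSO cell controls and MePR drug controls. Plate: collagen-coated 384-well format.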
# [5] = growth inhibitors of H69AR lung tumor, primary screen, human, duplicate replicates (AID 580); details: H69AR lung tumor cells viability, ATP luminescence, 72 h; at 10 µM; stronger effect = lower value;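 also: 100% = mean luminescence of untreated wells and 0% = no signal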
# [6] = reversal of MRP1-mediated doxorubicin resistance, pilot screen, H69AR cells, doxorubicin co-treatment (AID 601;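 active = viability loss from added drug above about 55%, and viability with drug at most 40%, in both replicates, limit read from the data, passing the limit was not always enough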); details: CellTiter-Glo, 72 h, at 10 µM; for differential viability (reversal): stronger effect = higher value
# [7] = 384-well plate pilot, post-Golgi transport modulator project, inhibition of yeast transport mutant growth (AID 636; in the data active = inhibition above about 31%); details: absorbance 615 nm, about 18 h, stronger effect = higher value
# [8] = growth suppression of yeast trafficking mutant, preliminary HTS, modulators of trafficking downstream of Golgi apparatus project, 1536-format plate, OD 615 nm (AID 637; in the data active = inhibition above about 30%); details: yeast transport mutant growth, absorbance 615 nm, 18 h; stronger effect = higher value
# [9] = H69AR cells + 2 uM doxorubicin, measured here: viability with 2 uM doxorubicin, stronger effect = lower value
# [10] = H69AR cells, compound alone cytotoxicity
Compound,viability [1],Her2 level [2],viability [3],viability [4],viability [5],differential viability (reversal) ([6]; H69AR cells + 2 uM doxorubicin),"viability [6, 9]","viability [6, 10]",inhibition [7],inhibition [8]
CC1NC(=O)NC1CCCCCC(=O)NCCc1ccccc1 (stereo not given),112%,80% (inactive),112% (inactive),90.4% (inactive),93.3% (inactive),7.38% (inactive),85.9%,93.3%,-5.07% (inactive),0.79% (inactive)
CC1(C)CC(=O)C(C(=O)CCCCC(=O)C2C(=O)CC(C)(C)CC2=O)C(=O)C1,99.5%,158% (inactive),99.5% (inactive),98.4% (inactive),95.1% (inactive),6.97% (inactive),88.2%,95.1%,0.53% (inactive),-0.5% (inactive)
CC/C(O)=C(/C#N)c1nnc2n1CCCCC2,100%,84% (inactive),100% (inactive),101% (inactive),97.4% (inactive),10.8% (inactive),86.5%,97.4%,-4.68% (inactive),-5.71% (inactive)
FC(F)(F)c1cccc(N2CCN(Cc3cccnc3)CC2)c1,90.5%,99.5% (inactive),90.5% (inactive),101% (inactive),110% (inactive),25.3% (inactive),84.9%,110%,-0.4% (inactive),-1.61% (inactive)
Cc1nc2ccccc2c2c1C(=O)N(CCC1=CCCCC1)C2=O,83.5%,87% (inactive),83.5% (inactive),103% (inactive),88.4% (inactive),-1.33% (inactive),89.7%,88.4%,-3.42% (inactive),-1.17% (inactive)
Cc1ccc(-n2c(Cc3cccn3C)nnc2SCC(=O)NCc2ccc3c(c2)OCO3)cc1,97.5%,89% (inactive),97.5% (inactive),88.2% (inactive),85.8% (inactive),5.04% (inactive),80.7%,85.8%,-5.07% (inactive),-4.59% (inactive)
CCCCn1nnc(NC(=O)c2cc3ccccc3o2)n1,107%,88.5% (inactive),107% (inactive),119% (inactive),81.6% (inactive),-8.71% (inactive),90.3%,81.6%,0.13% (inactive),8% (inactive)
COc1ccc(C2=NOC(C(=O)NC3CCCCC3)C2)cc1OC (stereo not given),97.5%,92% (inactive),97.5% (inactive),106% (inactive),95.9% (inactive),11.2% (inactive),84.8%,95.9%,-9.04% (inactive),0.95% (inactive)
O=S(=O)(NCCCCCNS(=O)(=O)c1ccccc1)c1ccccc1,92.5%,90.5% (inactive),92.5% (inactive),112% (inactive),93.2% (inactive),-13.4% (inactive),107%,93.2%,-4% (inactive),-3.39% (inactive)
COc1cccc(Cn2c(OCC3CCCO3)nc3c2c(=O)n(C)c(=O)n3C)c1 (stereo not given),86.5%,86% (inactive),86.5% (inactive),104% (inactive),101% (inactive),-0.075% (inactive),101%,101%,-2.11% (inactive),3.77% (inactive)
CC(C(=O)Nc1ccccc1-c1ccccc1)N1CCN(C(=O)c2ccco2)CC1 (stereo not given),91.5%,95% (inactive),91.5% (inactive),96.2% (inactive),74.1% (inactive),8.3% (inactive),65.8%,74.1%,-6.18% (inactive),0.32% (inactive)
CN(CC(=O)Nc1nccs1)S(=O)(=O)c1ccc(F)cc1,82%,114% (inactive),82% (inactive),92.1% (inactive),95.2% (inactive),-7.69% (inactive),103%,95.2%,0.78% (inactive),-4.75% (inactive)
CCC1Oc2ccc(C)cc2N(CC(=O)N(Cc2cccnc2)Cc2ccc(C)o2)C1=O (stereo not given),93%,84% (inactive),93% (inactive),83.7% (inactive),74.8% (inactive),41.1% (inactive),33.7%,74.8%,-6.27% (inactive),6.56% (inactive)
CN(C(=O)c1ccc2c(=O)n3c(nc2c1)CCCCC3)c1ccccc1,96.5%,91% (inactive),96.5% (inactive),97.5% (inactive),102% (inactive),0.655% (inactive),101%,102%,-7.26% (inactive),2.54% (inactive)
CCOC(=O)c1[nH]nc(N)c1NC(=O)c1ccc(Cl)cc1Cl,79.5%,120% (inactive),79.5% (inactive),89.9% (inactive),87.8% (inactive),3.99% (inactive),83.8%,87.8%,3.6% (inactive),8.89% (inactive)
COc1cccc(OC)c1C(=O)n1nc(C)cc1C,84.5%,87% (inactive),84.5% (inactive),110% (inactive),98.8% (inactive),3.22% (inactive),95.5%,98.8%,1.18% (inactive),4.1% (inactive)
CCCOc1ccc(/C(O)=C2/C(=O)C(=O)N(CCCOC)C2c2ccncc2)cc1 (stereo not given),98%,84% (inactive),98% (inactive),110% (inactive),94.5% (inactive),7.81% (inactive),86.7%,94.5%,-9.46% (inactive),3.67% (inactive)
CS(=O)(=O)N1CCN(c2ccccc2NC(=O)c2cccs2)CC1,99.5%,100% (inactive),99.5% (inactive),108% (inactive),91.3% (inactive),-5% (inactive),96.3%,91.3%,-1.17% (inactive),1% (inactive)
COc1cccc(CNc2nc3nc(C)c(Cl)c(C)n3n2)c1,86.5%,99.5% (inactive),86.5% (inactive),95.1% (inactive),83.6% (inactive),0.33% (inactive),83.3%,83.6%,-4.93% (inactive),-2.38% (inactive)
O=C1CCCN1CCCNc1ncnc2c1[nH]c1ccc(Cl)cc12,89%,81% (inactive),89% (inactive),85.3% (inactive),80.9% (inactive),3.12% (inactive),77.8%,80.9%,-7.6% (inactive),-0.48% (inactive)
Cc1cc(=O)oc2cc(Oc3ncccn3)ccc12,98%,106% (inactive),98% (inactive),101% (inactive),83% (inactive),-6.5% (inactive),89.4%,83%,-8.4% (inactive),16.7% (inactive)
CCC(C)NC(=O)c1cc(-c2ccc(OC)cc2)on1 (stereo not given),106%,94% (inactive),106% (inactive),118% (inactive),89.8% (inactive),0.48% (inactive),89.3%,89.8%,-8.24% (inactive),1.33% (inactive)
CCN(CC)c1ccc(NC(=O)CN2CCN(CC(=O)Nc3ccccc3F)CC2)cc1,81.5%,93.5% (inactive),81.5% (inactive),80.2% (inactive),99.6% (inactive),11% (inactive),88.6%,99.6%,-3.95% (inactive),-1.33% (inactive)
O=C(CCN1C(=O)COc2ccccc21)N1CCN(c2ccccn2)CC1,130%,96.5% (inactive),130% (inactive),114% (inactive),106% (inactive),27.7% (inactive),78.6%,106%,-2.08% (inactive),3.33% (inactive)
CCN(Cc1cc2cc(OC)ccc2[nH]c1=O)C(=O)Cc1ccc(OC)cc1,91%,87.5% (inactive),91% (inactive),96.5% (inactive),88.2% (inactive),6.29% (inactive),81.9%,88.2%,-0.66% (inactive),-3.44% (inactive)
O=C1CSC(c2cn(-c3ccccc3)nc2-c2ccccc2)N1Cc1ccco1 (stereo not given),97%,110% (inactive),97% (inactive),63.1% (inactive),88.3% (inactive),17.7% (inactive),70.6%,88.3%,0.92% (inactive),3.55% (inactive)
CCOc1ccc2[nH]c(=O)c(C(c3nnnn3Cc3ccco3)N3CCC(C)CC3)cc2c1 (stereo not given),80.5%,81.5% (inactive),80.5% (inactive),82.3% (inactive),85.7% (inactive),-1.93% (inactive),87.7%,85.7%,-5.34% (inactive),3.02% (inactive)
O=C1N=C(N2CCOCC2)CS1,108%,110% (inactive),108% (inactive),103% (inactive),104% (inactive),5.3% (inactive),98.3%,104%,-4.27% (inactive),-1.45% (inactive)
CCOC(=O)N1CCN(C(=O)Cn2ncn3nc(-c4cccs4)cc3c2=O)CC1,97%,136% (inactive),97% (inactive),111% (inactive),90.9% (inactive),-9.68% (inactive),101%,90.9%,1.71% (inactive),0.33% (inactive)
